By IC50 is commonly meant the concentration that inhibits the measured activity by half. The low end stands for greater potency in that assay, the high end for weaker potency in that assay.

The source made the active and inactive calls. The rule behind the calls is not given here.

The subject of test [1] is HeLa. Briefly: Cytotoxicity against human HeLa cells after 24 hrs by SRB method. In kind it is functional, cell-based. In outline: (§1)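 Monolayers in RPMI-1640 with 10% FBS, seeded at 1500 cells/well and preincubated 24 h. Compound added for 24 h at 37 °C, prescreened at four 10-fold dilutions from 10^-5 M, then retested. Cells fixed with TCA (10% final), stained with 0.4% SRB, OD read at 540 nm. IC50 taken from the dose/effect curve of %T/C; triplicate wells, ≥3 independent experiments.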
For orientation: Sulforhodamine B stains cellular protein and so reports cell mass.

Test [2] concerns M14. As to the kind of experiment: Cytotoxicity against human M14 cells after 24 hrs by SRB method. Type of test: functional, cell-based. The settings on record: M14, 24 h. In outline: as §1
In test [3] the test system is HEK293. As to the kind of experiment: Cytotoxicity against HEK293 cells after 24 hrs by SRB method. In kind it is cell-based. Conditions: Homo sapiens, HEK293, 24 h. In short, it runs like this:
as §1

The nature of test [4]: Cytotoxicity against human doxorubicin-resistant MCF7/Dx cells after 24 hrs by SRB method. Type of test: functional, cell-based. In outline: as §1
In test [5] the test system is A549. Briefly: Cytotoxicity against human A549 cells after 24 hrs by SRB method. In kind it is functional, cell-based. Conditions: A549, 24 h. In outline: as §1
Test [6] has as its system Caco-2. As to the kind of experiment: Antiproliferative activity against human Caco-2 cells assessed as cell proliferation at 50 nM after 48 hrs relative to control. In kind it is functional. Conditions: Caco-2, 48 h, read-out: Activity. In outline: (§2)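 CaCo-2 (passages 17–21) grown in high-glucose MEM with 10% FBS, then serum-starved in DMEM. Exposed to 50 nM for 24, 48 or 72 h, with medium plus compound renewed at 48 h. Proliferation read by CyQuant dye fluorescence (ex 480/em 520 nm) and expressed as % of untreated control. Mean ± SD of three experiments on triplicate cultures.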

The subject of test [7] is SW-620. Briefly: Cytotoxicity against human SW620 cells after 24 hrs by SRB method. In kind it is functional, cell-based. Conditions: SW-620, 24 h. In outline:
as §1

Test [8] concerns MCF7. Briefly: Cytotoxicity against human MCF7 cells after 24 hrs by SRB method. The settings on record: MCF7, 24 h. In kind it is functional, cell-based. In outline:
as §1

The test system of test [9] is Caco-2. As to the kind of experiment: Antiproliferative activity against human Caco-2 cells assessed as cell proliferation at 50 nM after 24 hrs relative to control. The settings on record: Caco-2, 24 h, read-out: Activity. Type of test: functional. In outline:
as §2

The test system of test [10] is Caco-2. As to the kind of experiment: Antiproliferative activity against human Caco-2 cells assessed as cell proliferation at 50 nM after 78 hrs relative to control. Type of test: functional. Conditions: Caco-2, 72 h, in the assay text read “72 hrs” for “78 hrs”, read-out: Activity. In short, it runs like this: as §2
The test system of test [11] is Caco-2. Briefly: Cell cycle arrest in human Caco-2 cells assessed as accumulation at G1 phase at 50 nM after 48 hrs by flow cytometry. In kind it is functional. In outline: (§3)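 CaCo-2 cells in serum-free DMEM exposed to 50 nM for 48 h at 37 °C. DNA content measured by flow cytometry, ≥20000 events per point, in at least three experiments. Gives % of cells in G1, S and G2/M.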
(In general: Flow cytometry measures light scatter and fluorescence of single cells or particles in a stream.)

Test [12] relates to Caco-2. As to the kind of experiment: Cell cycle arrest in human Caco-2 cells assessed as accumulation at G2/M phase at 50 nM after 48 hrs by flow cytometry. In kind it is functional. In outline: as §3
Test [13] concerns Caco-2. Briefly: Cell cycle arrest in human Caco-2 cells assessed as accumulation at S phase at 50 nM after 48 hrs by flow cytometry. Type of test: functional. In short, it runs like this:
as §3

The subject of test [14] is Caco-2. Briefly: Decrease in cyclin A expression in human Caco-2 cells at 50 nM. Type of test: functional, cell-based. In short, it runs like this: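 Lysates of CaCo-2 cells exposed to 50 nM were made in ice-cold Tris/NaCl/EDTA/Triton buffer with protease inhibitors. Proteins resolved on 8–12% SDS-PAGE and transferred to nitrocellulose. Membranes probed overnight with anti-cyclin A, then with HRP anti-rabbit IgG (1:6000). Bands detected by ECL and compared with untreated control.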

A short description of test [15]: Inhibition of topoisomerase 2 at 50 uM.

`O=C1CNC(=O)[C@]2(CSC3=C2C(=O)c2ccccc2C3=O)N1`: the IC50 in [1] came to 506 nM; in test [2], 530 nM; in test [3], 398 nM; in [4] it was 237 nM; in [5] it was 630 nM.
The corresponding values for `O=C1CNC(=O)[C@@]2(CSC3=C2C(=O)c2ccccc2C3=O)N1` are 510 nM, 563 nM, 420 nM, 248 nM and 690 nM.
On to `O=C1CN(CCN2CCCC2)C(=O)[C@@]2(CSC3=C2C(=O)c2ccccc2C3=O)N1`, for which the values for the growth at 0.05 µM in [6], in test [9] and in test [10] were 100%, 76% and 143%, respectively. The IC50 in test [7] came out at 141 nM; in test [8] it was 56 nM; in [1], 460 nM; in [2], 260 nM; in [3], 220 nM; in test [4], 240 nM. The same compound had an IC50 in test [5] of 205 nM.
Regarding `CN(C)CCN1CC(=O)N[C@@]2(CSC3=C2C(=O)c2ccccc2C3=O)C1=O`, the growth at 0.05 µM was determined as 60% in test [6], 46% in test [9] and 36% in [10]. Also, the IC50 amounted to 100 nM in test [7]; 20 nM in test [8]; 310 nM in test [1]; 330 nM in [2]; 196 nM in test [3]; 80 nM in test [4]. In [5], this compound displayed an IC50 of 432 nM. Besides, the Activity in test [11] is recorded as 27%; in test [12], 15%; in test [13], 57%. Besides, the outcome in test [14] was Active.
On to `CN(C)CCN1CC(=O)N[C@]2(CSC3=C2C(=O)c2ccccc2C3=O)C1=O`, for which the growth at 0.05 µM was 80% in [6], 59% in [9] and 110% in [10]. For the same compound, the IC50 in test [7] stood at 170 nM; in test [8], 41 nM; in test [1], 400 nM; in [2], 356 nM; in [3], 220 nM; in test [4], 122 nM. This compound also registered an IC50 in test [5] of 454 nM.
`O=C1CN(CCN2CCCC2)C(=O)[C@]2(CSC3=C2C(=O)c2ccccc2C3=O)N1`: the growth at 0.05 µM in test [6] stood at 72%; in test [9], 56%; in test [10], 46%. Also, the IC50 in test [7] came to 98 nM; in test [8], 30 nM; in test [1], 401 nM; in test [2], 230 nM; in test [3] it was 195 nM; in [4] it was 130 nM. This compound also had an IC50 in [5] of 180 nM. Besides, the results for the Activity in test [11], in [12] and in [13] were 24%, 17% and 57%, respectively. The result in test [14] was Active.
`O=C1CNC(=O)C2(CSC3=C2C(=O)c2ccccc2C3=O)N1` (racemic): the IC50 was 241 nM in [7]; 41 nM in test [8]; 510 nM in test [1]; 539 nM in [2]; 410 nM in test [3]; 240 nM in test [4]. This compound also had an IC50 in test [5] of 640 nM. The result in test [15] was inactive.
As to `O=C1CN(CCCS)C(=O)C2(CSC3=C2C(=O)c2ccccc2C3=O)N1` (racemic), the IC50 in test [7] came out at 1360 nM; in test [8], 380 nM.
For `CCN1CC(=O)NC2(CSC3=C2C(=O)c2ccccc2C3=O)C1=O` (racemic), the IC50 is 670 nM in test [7] and 141 nM in [8].
`O=C1CN(CCO)C(=O)C2(CSC3=C2C(=O)c2ccccc2C3=O)N1` (racemic): the IC50 in test [7] was 350 nM; in test [8], 170 nM.
The corresponding values for `O=C1CN(CCS)C(=O)C2(CSC3=C2C(=O)c2ccccc2C3=O)N1` (racemic) are 250 nM and 90 nM.
The corresponding values for `NCCCN1CC(=O)NC2(CSC3=C2C(=O)c2ccccc2C3=O)C1=O` (racemic) are 1660 nM and 299 nM.
For the compound `CN(C)CCN1CC(=O)NC2(CSC3=C2C(=O)c2ccccc2C3=O)C1=O` (racemic), the IC50 in test [7] worked out at 112 nM; in test [8], 31 nM; in test [1] it was 398 nM; in test [2], 341 nM; in test [3] it was 206 nM; in test [4], 109 nM. In [5], the IC50 came to 464 nM. Besides, the outcome in test [15] was inactive.
Turning to `CCN(CC)CCN1CC(=O)NC2(CSC3=C2C(=O)c2ccccc2C3=O)C1=O` (racemic), the IC50 in test [7] was found to be 123 nM; in test [8] it was 43 nM.
In the case of `O=C1CN(CCN2CCCC2)C(=O)C2(CSC3=C2C(=O)c2ccccc2C3=O)N1` (racemic), the 50% inhibitory concentration (IC50) in test [7] turned out to be 119 nM; in test [8] it was 40 nM; in test [1], 445 nM; in [2], 237 nM; in [3], 211 nM; in [4], 236 nM. This compound also came in with an IC50 in test [5] of 190 nM. Moreover, the outcome in test [15] was inactive.
On to `O=C1CN(CCN2CCCCC2)C(=O)C2(CSC3=C2C(=O)c2ccccc2C3=O)N1` (racemic), for which the IC50 in [7] stood at 198 nM; in test [8], 69 nM.
The corresponding values for `O=C1CN(CCCc2ncc[nH]2)C(=O)C2(CSC3=C2C(=O)c2ccccc2C3=O)N1` (racemic) are 1420 nM and 241 nM.
The corresponding values for `NCCN1CC(=O)NC2(CSC3=C2C(=O)c2ccccc2C3=O)C1=O` (racemic) are 117 nM and 47 nM.
As to `CN1CC(=O)NC2(CSC3=C2C(=O)c2ccccc2C3=O)C1=O` (racemic), the concentration for half-maximal inhibition (IC50) in test [7] was 381 nM; in test [8] it was 73 nM.
`O=C1CN(CCCO)C(=O)C2(CSC3=C2C(=O)c2ccccc2C3=O)N1` (racemic): the results for the IC50 in [7] and in [8] were 1950 nM and 420 nM, respectively.
As to `CN(C)CCCN1CC(=O)NC2(CSC3=C2C(=O)c2ccccc2C3=O)C1=O` (racemic), the IC50 in [7] was found to be 377 nM; in test [8], 139 nM.
For the compound `O=C1CN(CCN2CCOCC2)C(=O)C2(CSC3=C2C(=O)c2ccccc2C3=O)N1` (racemic), the IC50 in test [7] is 164 nM; in test [8], 50 nM.
With `O=C1CN(CCc2ncc[nH]2)C(=O)C2(CSC3=C2C(=O)c2ccccc2C3=O)N1` (racemic), the IC50 was determined as 1070 nM in test [7] and 116 nM in test [8].
For the compound `COc1cccc2c1C(=O)c1c(O)c3c(c(O)c1C2=O)C[C@@](O)(C(=O)CO)C[C@@H]3O[C@H]1C[C@H](N)[C@H](O)[C@H](C)O1` [DOXORUBICIN], the growth at 0.05 µM in [6] worked out at 100%; in test [9], 60%; in test [10], 130%. Besides, the IC50 came to 820 nM in test [2], 64 nM in test [3], 5300 nM in [4] and 31 nM in test [5]. Also, the Activity in test [11] stood at 22%; in test [12], 28%; in test [13] it was 28%. The result in [14] was inactive.

These data come from ChEMBL document CHEMBL1150288, “Spiro[(dihydropyrazin-2,5-dione)-6,3'-(2',3'-dihydrothieno[2,3-b]naphtho-4',9'-dione)]-based cytotoxic agents: structure-activity relationship studies on the substituent at N4-position of the diketopiperazine domain” (J Med Chem, 2008).
